Assay outcomes as filed in PubChem.
TAG inh: triacylglycerol accumulation inhibition | 0.66% of 230,000 active | AID 651582 | H9c2 cells, Nile Red lipid (TAG) fluorescence; cells loaded with 200 µM oleic acid | inhibition, % at 12.5 µM;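 active means pattern-corrected inhibition of lipid staining of at least 50% with the nuclear-stain viability signal not falling by more than 50%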
Beta2AR agonist: human beta-2 adrenergic receptor agonism by FAP; P07550; Am2.2-beta2AR cells, FAP receptor internalization, flow cytometry; response, % (test concentration not listed); 0.43% of 340,000 active;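 active means response above a set limit, near 3 SD of response in nonfluorescent compounds, cut at about 42% in these data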
Arr AP2 block: blocks beta-arrestin peptide binding to AP2 adaptin | FITC-arrestin peptide / GST-AP2 beads, flow cytometry; AP2 beta2 appendage carries R879A mutation | inhibition, % at 10 µM | 0.31% of 340,000 active;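 active means inhibition above a set limit, near 3 SD of compounds lacking own fluorescence, cut at about 54% in these data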
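Material – AP2 appendage R879A on GSH beads · Buffer or medium – PBS with 0.05% Tween 20 and 0.1% BSA · Probe or stimulus – fluorescein-tagged arrestin peptide at 50 nM final · Incubation – compound with beads 12 min RT, then probe 1 h RT · Detection – high-throughput flow cytometry of beads, ex 488, em 535 nm · Evaluation – percent response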
NTR1 agonist: agonists of human neurotensin receptor NTR1. P30989. NTR1-U2OS beta-arrestin-GFP spot imaging, agonist mode. activation, % at 20 µM. 0.17% of 330,000 active;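 active means activation at or above 40% of the spot to cytoplasm intensity ratio, with at least 20 cells analyzed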
Target sequence (P30989 whole entry, looked up): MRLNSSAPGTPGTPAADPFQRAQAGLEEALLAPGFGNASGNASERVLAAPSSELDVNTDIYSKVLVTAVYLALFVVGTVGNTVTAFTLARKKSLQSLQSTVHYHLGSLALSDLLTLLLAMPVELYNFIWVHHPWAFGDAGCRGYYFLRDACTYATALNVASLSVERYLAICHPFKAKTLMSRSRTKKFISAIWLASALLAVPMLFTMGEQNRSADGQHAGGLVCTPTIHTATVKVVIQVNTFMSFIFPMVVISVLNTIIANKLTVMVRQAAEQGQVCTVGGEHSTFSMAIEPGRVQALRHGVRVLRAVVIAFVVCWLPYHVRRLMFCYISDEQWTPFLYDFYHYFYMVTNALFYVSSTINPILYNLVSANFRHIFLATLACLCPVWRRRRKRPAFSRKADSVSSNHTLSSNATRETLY
Hep lipid drop: hepatic lipid droplet formation modulation; AML12 mouse hepatocytes, oleate lipid droplets, BODIPY imaging; inhibition, % at 6.5 µM; 0.4% of 240,000 active;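 active means lipid droplet intensity inhibited by at least 50%, with more than 500 cells counted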
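System: AML12 hepatocytes (mouse). Probe or stimulus: oleic acid at 100 µM to induce lipid droplet formation. Times: overnight treatment with compound plus oleate. Detection: Image-based BODIPY and DAPI two-channel analysis. Evaluation: percent inhibition of filter-corrected integrated lipid droplet intensity per well.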
GRK2 aptamer HTS: human GRK2 inhibition via aptamer displacement; bead flow cytometry, FAM-aptamer displacement from GRK2; P25098; 0.59% of 330,000 active; AID 488847; inhibition of aptamer binding, % at 10 µM;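 active means inhibition of aptamer binding above 40%, roughly 3 SD of noise, on plates passing a quality check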;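 further: median bead fluorescence of bound FAM aptamer so fluorescent compounds give negative values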
NTR1 ag confirm: NTR1 (human) agonism, confirmed; activation, % at 20 µM; 38% of 480 active; shares compounds with NTR1 agonist; NTR1-U2OS beta-arrestin-GFP translocation imaging;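 active means mean activation at 20 µM of at least 40%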
Large screens that a line does not name were inactive (follow-up assays come after a bar, where shown). The list is not random: actives were taken first. Their share in the collection is about 2%.

O=C1Nc2ccc(Br)cc2/C1=C/C1CC=CCC1 (configuration not stated)	NTR1 agonist 42 | NTR1 ag confirm inactive
CCCCNc1c(-c2ccc(OC)c(Sc3ccc(OC)cc3)c2)nc2ccccn12	NTR1 agonist 56 (no result: Hep lipid drop) | NTR1 ag confirm 71
CCOc1ccc(CNC(=S)N/N=C/c2cccnc2)cc1	none
CC(NCC(O)COCCC12CC3CC(CC(C3)C1)C2)c1ccccc1 (configuration not stated)	NTR1 agonist 46 (no result: TAG inh) | NTR1 ag confirm 69
COc1ccc(Nc2nc(N)c([N+](=O)[O-])c(NC3CCCCC3)n2)cc1	NTR1 agonist 46 (no result: TAG inh) | NTR1 ag confirm inactive
COc1ccc(-n2c(SCC(=O)Nc3cc(C)on3)nc3c([nH]c4ccccc43)c2=O)cc1	none
O=C(/C=C/c1cccc(OCc2ccccc2)c1)c1cccnc1	NTR1 agonist 54 | NTR1 ag confirm inactive
Cc1cc(C)cc(OCC(=O)N(Cc2ccc(N(C)C)cc2)C2CCS(=O)(=O)C2)c1 (configuration not stated)	none
CN1C[C@@H]2[C@@H]3C(=O)N(Cc4ccccc4)C(=O)[C@@H]3[C@](Cc3ccccc3)(C1=O)N2C(=O)c1ccc(C(C)(C)C)cc1	none (no result: NTR1 agonist, Hep lipid drop, GRK2 aptamer HTS)
COC(=O)C1CCN(CC(=O)Nc2ccc(C(=O)Nc3ccccc3OC)cc2)CC1	none (no result: Hep lipid drop)
CCN(CC)CCNc1ccc(CO)c2sc3ccccc3c(=O)c12	none
O=C(NCc1ccccc1)C1CCC(CNS(=O)(=O)c2cccs2)CC1 (configuration not stated)	NTR1 agonist 42 (no result: TAG inh) | NTR1 ag confirm inactive
COc1ccc(O)c(-c2cc(-c3cccc(Br)c3)n[nH]2)c1	NTR1 agonist 55 (no result: Hep lipid drop) | NTR1 ag confirm inactive
COc1ccc(OCCCC(=O)Nc2ccc(S(=O)(=O)N3CCOCC3)cc2)cc1	none (no result: Hep lipid drop)
CC(C)(C)c1ccc(OCCOc2ccc(C(C)(C)C)cc2NC=O)c(NC=O)c1	NTR1 agonist 43 (no result: TAG inh) | NTR1 ag confirm inactive
O=C(Oc1ccc(Br)cc1C(=O)/C=C/c1ccccc1F)c1ccco1	Beta2AR agonist 58, NTR1 agonist 55 (no result: Hep lipid drop) | NTR1 ag confirm 40
COc1ccc(CN2C(=O)c3cccnc3C2Nc2ccc(OC)c(Cl)c2)cc1 (configuration not stated)	none (no result: TAG inh, Hep lipid drop)
COc1ccc(C(=O)n2nc(-c3ccco3)nc2N)cc1	NTR1 agonist 52 | NTR1 ag confirm inactive
C=C(C)COc1ccc(-c2nc(N)nc(C(F)(F)F)c2-c2ccc(OC)cc2)c(O)c1	NTR1 agonist 41 (no result: TAG inh) | NTR1 ag confirm inactive
Cc1ccc(NC(=O)Cc2nc(CN(C)CC(=O)Nc3ccc(C)cc3)cs2)cc1	none (no result: Hep lipid drop)
COc1cccc(C(C[N+](=O)[O-])c2c(C)[nH]n(-c3ccccc3)c2=O)c1 (configuration not stated)	NTR1 agonist 51 (no result: TAG inh) | NTR1 ag confirm inactive
COc1ccccc1N1CC(C(=O)Nc2ccccc2N2CCCC2)CC1=O (configuration not stated)	none (no result: Hep lipid drop)
O=C(COC(=O)c1ccc(O)cc1)NCC1COc2ccccc2O1 (configuration not stated)	none (no result: Hep lipid drop)
O=C(N[C@@H](Cc1ccccc1)C(=O)N[C@@H](Cc1ccccc1)C(=O)O)OCc1ccccc1	none (no result: Hep lipid drop)
O=[N+]([O-])c1cc(C(F)(F)F)ccc1NCCCCNS(=O)(=O)c1ccc(Cl)cc1	none (no result: TAG inh)
Nc1ccccc1C#CC(=O)c1ccccc1	Beta2AR agonist 44, NTR1 agonist 71 (no result: TAG inh) | NTR1 ag confirm 83
Cc1cc2c3c(c1)C(C)(c1ccccc1)CC(C)(C)N3C(=O)C21C(C#N)=C(N)OC2=C1C(=O)CC(C)(C)C2 (configuration not stated)	NTR1 agonist 40 (no result: TAG inh) | NTR1 ag confirm 42
N#CCCCCn1ccc(NC(=O)c2ccc(Cl)cc2O)n1	none (no result: Hep lipid drop)
OC(CNCCc1ccc(Cl)cc1)COc1cc(Cl)ccc1Cl (configuration not stated)	NTR1 agonist 41 (no result: TAG inh, Hep lipid drop) | NTR1 ag confirm inactive
O=[N+]([O-])c1cc(C(F)(F)F)ccc1NCCNC(=S)Nc1ccc(Cl)cc1	NTR1 agonist 41 (no result: TAG inh, Hep lipid drop) | NTR1 ag confirm inactive
Cc1ccc2nc(-c3ccc(NC(=O)C(C)Sc4nncs4)cc3)sc2c1 (configuration not stated)	NTR1 agonist 49 (no result: Hep lipid drop) | NTR1 ag confirm inactive
Oc1ccc(-c2cc(-c3ccc(O)cc3)nc(-c3ccccc3)n2)cc1	NTR1 agonist 52 (no result: TAG inh, Hep lipid drop) | NTR1 ag confirm 57
O=C(CS(=O)(=O)c1ccccc1)Nc1nc2ccccc2s1	none (no result: Hep lipid drop)
CN(c1ccccc1)c1nc(N)c([N+](=O)[O-])c(Nc2cccc(F)c2)n1	NTR1 agonist 44 (no result: TAG inh) | NTR1 ag confirm inactive
O=C(C1CCN(S(=O)(=O)c2ccccc2)CC1)N1CCCCCC1	none
CC(C)Cn1c(O)c(/C=C2\C=NN=C2c2ccccc2)sc1=S	NTR1 agonist 59 (no result: TAG inh) | NTR1 ag confirm 61
c1cncc(C2Nc3ccccc3-c3nc4ccccc4n32)c1 (configuration not stated)	none (no result: TAG inh)
CN(Cc1ccccc1)c1nc(-c2ccc([N+](=O)[O-])cc2)nc2ccccc12	none (no result: Hep lipid drop)
Cc1cccc(NC(=O)c2nc[nH]c2C(=O)N[C@@H](C)c2ccccc2)c1	NTR1 agonist 50 (no result: Hep lipid drop) | NTR1 ag confirm inactive
CC(=O)c1cc(Cl)ccc1OC(=O)c1ccco1	none (no result: TAG inh)
O=c1cc(-c2ccc(O)cc2)oc2cc(O)c(C3OC(CO)C(O)C(O)C3O)c(O)c12 (configuration not stated)	NTR1 agonist 41 (no result: TAG inh) | NTR1 ag confirm 52
CCN(C(=O)COC(=O)c1cc(-c2ccccc2)nc2ccc(Br)cc12)C1CCS(=O)(=O)C1 (configuration not stated)	none
CC(C)CCNC1=CC(=O)CC(c2ccccc2)C1 (configuration not stated)	none (no result: TAG inh)
Cc1ccc(OCC(=O)N/N=C\c2cn(Cc3ccccc3)c3ccccc23)cc1C	NTR1 agonist 41 (no result: TAG inh) | NTR1 ag confirm inactive
COc1ccc(C(=O)NC(C)c2cnn(-c3ccccn3)c2C)o1 (configuration not stated)	none
Cc1cc(N/N=C/c2ccccc2O)nc(-c2ccccc2O)n1	NTR1 agonist 63 (no result: TAG inh) | NTR1 ag confirm inactive
Cn1nc(C(=O)N2CCN(c3cccc(Cl)c3)CC2)c2c1-c1ccccc1S(=O)(=O)C2	none (no result: TAG inh)
O=C(/C=C/c1cccnc1)c1ccc(F)c(F)c1	NTR1 agonist 61 (no result: TAG inh) | NTR1 ag confirm 69
COc1ccc(CN2CCCC(C(=O)N3CCCCC3)C2)cc1OC (configuration not stated)	none (no result: TAG inh)
O=C(COc1ccc(F)cc1)N/N=C/c1cccc2cccnc12	none
C=CCOc1ccc(CN(C)C(=O)c2ccc(CNS(=O)(=O)c3ccc(C)c(C)c3)cc2)cc1	none (no result: Hep lipid drop)
